Assay results taken from ChEMBL document CHEMBL1140583, “A polyacetylene compound from herbal medicine regulates genes associated with thrombosis in endothelial cells” (2007).

Tests used:
Format in all cases: functional, Homo sapiens
[1] = tested on: HUVEC; experiment: Increase in TI-PARP gene expression in HUVEC at 5 ug/ml after 4 hrs relative to control
[2] = tested on: HUVEC; experiment: Increase in COX2 gene expression in HUVEC at 5 ug/ml after 4 hrs relative to control
[3] = tested on: HUVEC; experiment: Increase in SerpinB2 gene expression in HUVEC at 5 ug/ml after 4 hrs relative to control
Summary of the method: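 HUVEC exposed to the purified compound at 5 μg/ml. SerpinB2 mRNA quantified by real-time RT-PCR against untreated control HUVEC, reported as log2 relative quantity (log2RQ). The same SerpinB2 RT-PCR read-out guided activity-based fractionation of the herbal extract.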

[4] = tested on: HUVEC; experiment: Increase in CYP450, family 1, subfamily B, polypeptide 1 gene expression in HUVEC at 5 ug/ml after 4 hrs relative to control
[5] = tested on: HUVEC; experiment: Increase in solute carrier family 7, member 11 gene expression in HUVEC at 5 ug/ml after 4 hrs relative to control
[6] = tested on: HUVEC; experiment: Decrease in zinc finger and BTB domain containing 16 gene expression in HUVEC at 5 ug/ml after 4 hrs relative to control
[7] = tested on: HUVEC; experiment: Decrease in ATP-binding cassette, subfamily G, member 1 gene expression in HUVEC at 5 ug/ml after 4 hrs relative to control
[8] = tested on: HUVEC; experiment: Decrease in perlecan gene expression in HUVEC at 5 ug/ml after 4 hrs relative to control
[9] = tested on: HUVEC; experiment: Decrease in mesenchyme homebox2 gene expression in HUVEC at 5 ug/ml after 4 hrs relative to control
[10] = tested on: HUVEC; experiment: Decrease in AT rich interactive domain 1A gene expression in HUVEC at 5 ug/ml after 4 hrs relative to control

Compound: C/C=C/C#CC#C/C=C/CCC(CCOC(C)=O)OC(C)=O (stereo not given)
- Fold change [1]: 2.3
- Fold change [2]: 2
- Fold change [3]: 2
- Fold change [4]: 6.5
- Fold change [5]: 2.3
- Fold change [6]: -2
- Fold change [7]: -1.9
- Fold change [8]: -1.7
- Fold change [9]: -2.1
- Fold change [10]: -1.9
